Legend:
[1] = Volume of distribution in rat at 0.5 mg/kg, iv; type: ADME, organism-based; details: in vivo
How it was run: (§1)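 Rat PK after a single intravenous dose of 0.5 mg/kg given in DMSO. Plasma clearance, volume of distribution and half-life were derived from the plasma data.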

Rattus norvegicus [2] = assay: In vivo inhibition of MB-COMT in ip dosed rat assessed as decrease in homovanillic acid level in cerebrospinal fluid after 1 hr; type: functional, organism-based
How it was run: (§2)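 Rats were dosed intraperitoneally, and cerebrospinal fluid was collected one hour later. HVA and DOPAC levels were measured and compared with vehicle by ANOVA, with significance set at p<0.05.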

[3] = target: T1, Catechol O-methyltransferase (Rattus norvegicus, UniProt P22734); assay: Inhibition of recombinant rat C-terminal His10-tagged MB-COMT transfected in Escherichia coli BL21-CodonPlus(DE3)-RIPL using SAM/dopamine as substrate preincubated for 2 hrs followed by substrate addition measured after 25 mins by SAC TAMRA tracer-based fluorescence polarization assay
T1 sequence (P22734 whole entry): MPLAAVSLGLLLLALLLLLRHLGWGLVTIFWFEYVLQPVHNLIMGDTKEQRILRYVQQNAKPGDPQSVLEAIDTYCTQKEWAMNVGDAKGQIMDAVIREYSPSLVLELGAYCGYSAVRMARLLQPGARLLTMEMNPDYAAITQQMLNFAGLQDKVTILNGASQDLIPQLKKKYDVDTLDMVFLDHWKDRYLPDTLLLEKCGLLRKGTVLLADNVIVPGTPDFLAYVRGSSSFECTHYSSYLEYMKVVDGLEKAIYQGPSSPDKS

Cerebrospinal fluid = assay: Drug uptake in rat cerebrospinal fluid at 30 mg/kg, ip after 1 hr; type: ADME, organism-based; details: in vivo, BLD = below limit of detection
How it was run: (§3)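 Rats dosed intraperitoneally at 30 or 100 mg/kg. Plasma and cerebrospinal fluid were sampled one hour after dosing, and drug concentrations were measured in each.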

[4] = Plasma concentration in rat at 30 mg/kg, ip after 1 hr; type: ADME, organism-based; how it was run: as §3
[5] = Half life in rat at 0.5 mg/kg, iv; type: ADME, organism-based; details: in vivo; how it was run: as §1
[6] = Intrinsic clearance in rat hepatocytes; type: ADME, cell-based, Hepatocyte; details: read-out: CLH
Rattus norvegicus [7] = assay: In vivo inhibition of MB-COMT in ip dosed rat assessed as increase in dihydroxyphenylacetic acid level in cerebrospinal fluid after 1 hr; type: functional, organism-based; how it was run: as §2
[8] = target: T2, Catechol O-methyltransferase (Homo sapiens, UniProt P21964); assay: Inhibition of recombinant human C-terminal His6-tagged MB-COMT expressed in Bacmid using SAM/dopamine as substrate preincubated for 2 hrs followed by substrate addition measured after 25 mins by SAC TAMRA tracer-based fluorescence polarization assay
T2 sequence (P21964 whole entry): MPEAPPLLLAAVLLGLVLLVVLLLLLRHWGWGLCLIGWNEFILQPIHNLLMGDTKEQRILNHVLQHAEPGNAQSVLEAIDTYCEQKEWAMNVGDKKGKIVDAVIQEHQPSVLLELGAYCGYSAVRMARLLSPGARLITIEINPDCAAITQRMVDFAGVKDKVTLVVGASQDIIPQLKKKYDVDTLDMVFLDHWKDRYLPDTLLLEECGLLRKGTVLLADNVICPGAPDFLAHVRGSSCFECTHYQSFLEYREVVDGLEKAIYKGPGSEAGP

[9] = Drug uptake in rat cerebrospinal fluid at 100 mg/kg, ip after 1 hr; type: ADME, organism-based; details: read-out: Drug uptake; how it was run: as §3
[10] = Plasma concentration in rat at 100 mg/kg, ip after 1 hr; type: ADME, organism-based; how it was run: as §3
[11] = Intrinsic clearance in human hepatocytes; type: ADME, cell-based, Hepatocyte; details: read-out: CLH
[12] = Plasma clearance in rat at 0.5 mg/kg, iv; type: ADME, organism-based; how it was run: as §1
[13] = target: T2, Catechol O-methyltransferase; assay: Inhibition of recombinant human C-terminal His6-tagged soluble COMT transfected in Escherichia coli BL21-Gold (DE3) using SAM/dopamine as substrate preincubated for 2 hrs followed by substrate addition measured after 25 mins by SAC TAMRA tracer-based fluorescence polarization assay

Row | SMILES | IC50 [8] [µM] | IC50 [13] [µM] | also measured
1 | O=c1ccn(-c2cc(-c3ccccc3)ccn2)cc1O | 0.04 | 3.02 | Vd [1]: 1.9 L/kg; inhibition (Rattus norvegicus [2]): Dose-dependent effect; IC50 [3]: 0.015 µM; Drug uptake (Cerebrospinal fluid): BLD; concentration at 1 h [4]: 0.07 µM; half-life [5]: 24 min; CLint scaled [6]: 26.9 L/h/kg; inhibition (Rattus norvegicus [7]): Dose-dependent effect; concentration at 1 h [9]: 0.41 µM; concentration at 1 h [10]: 3.6 µM; CLint scaled [11]: 4.44 L/h/kg; clearance [12]: 5.64 L/h/kg
2 | O=c1ccn(-c2cc(-c3ccccn3)ccn2)cc1O | 0.826 |  | 
3 | O=c1ccn(-c2cccc(-c3ccccc3)n2)cc1O | 0.128 | 2.58 | 
4 | O=c1ccn(-c2cc(-c3ccncc3)ccn2)cc1O | 0.672 |  | 
5 | O=c1ccn(-c2cc(-c3cccc(C(F)(F)F)n3)ccn2)cc1O | 0.084 |  | IC50 [3]: 0.011 µM
6 | O=c1ccn(-c2cc(-c3cccnc3)ccn2)cc1O | 0.574 |  | 
7 | O=c1ccn(-c2cc(-c3ccc(Cl)c(Cl)c3)ccn2)cc1O | 0.035 |  | IC50 [3]: 0.027 µM; CLint scaled [11]: 17.5 L/h/kg; clearance [12]: 12 L/h/kg
8 | O=c1ccn(-c2nc(-c3ccccn3)cs2)cc1O | > 5 | > 5 | 
9 | CC(C)(C)c1nc(-c2ccnc(-n3ccc(=O)c(O)c3)c2)cs1 | 0.101 |  | IC50 [3]: 0.015 µM
10 | O=c1ccn(-c2ccnc(-c3ccccc3)c2)cc1O | 0.456 | 2.33 | 
11 | O=c1ccn(-c2cc(-c3cnn(Cc4ccccc4)c3)ccn2)cc1O | 0.0495 |  | IC50 [3]: 0.028 µM
12 | O=c1ccn(-c2ccnc(-c3ccccc3)n2)cc1O | 0.706 | 2.05 | 
13 | O=c1ccn(-c2nccc3ccccc23)cc1O | 0.962 | 1.27 | 
14 | O=c1ccn(-c2ncccc2-c2ccccc2)cc1O | > 5 | > 5 | 
15 | Cc1cn2nc(-n3ccc(=O)c(O)c3)ccc2n1 | > 5 | 1.67 | 
16 | O=c1ccn(-c2nccc(-c3ccccc3)c2F)cc1O | 0.055 | 0.946 | 
17 | O=c1ccn(-c2cccc(-c3ccccc3)c2)cc1O |  |  | CLint scaled [6]: 35 L/h/kg; CLint scaled [11]: 19.2 L/h/kg; clearance [12]: 3.48 L/h/kg

From ChEMBL document CHEMBL3797074, “Synthesis and optimization of N-heterocyclic pyridinones as catechol-O-methyltransferase (COMT) inhibitors” (Bioorg Med Chem Lett, 2016)
